# ChEMBL document CHEMBL1159387, “Absolute stereostructures of new arborinane-type triterpenoids and inhibitors of nitric oxide production from Rubia yunnanensis” (J Nat Prod, 2003)
# Assays:
# Macrophage [1] = experiment: Inhibition of nitric oxide production in lipopolysaccharide-activated ddY mouse macrophages at 3 uM relative to control; type: functional
# Summary of the method: (§1)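 Peritoneal macrophages from male ddY mice given 4% thioglycolate i.p. 4 days earlier, plated at 5 × 10^5 cells/well in RPMI 1640 with 5% FCS, 1 h at 37 °C; adherent cells (>95% macrophages) then cultured 20 h with 10 µg/mL LPS plus compound (1-100 µM, DMSO final 0.5%). Nitrite in medium measured by Griess reagent; % inhibition versus LPS-only control, IC50 read graphically, N = 4.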
# Macrophage [2] = experiment: Inhibition of nitric oxide production in lipopolysaccharide-activated ddY mouse macrophages at 10 uM relative to control; type: functional; summary of the method: as §1
# Macrophage [3] = experiment: Inhibition of nitric oxide production in lipopolysaccharide-activated ddY mouse macrophages at 30 uM relative to control; type: functional; summary of the method: as §1
# Macrophage [4] = experiment: Inhibition of nitric oxide production in lipopolysaccharide-activated ddY mouse macrophages at 100 uM relative to control; type: functional; summary of the method: as §1
# [5] = Toxicity in lipopolysaccharide-activated ddY mouse macrophages at 100 uM by MTT method; type: cell-based; details: macrophage
# Summary of the method: (§2)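 Peritoneal exudate cells from male ddY mice given 4% thioglycolate i.p. 4 days earlier, plated at 5 × 10^5 cells/well in RPMI 1640 with 5% FCS, 1 h at 37 °C. Non-adherent cells washed off. Adherent macrophages exposed to 10 µg/mL LPS plus compound (DMSO, final 0.5%) for 20 h. MTT added for 4 h, formazan dissolved in 2-propanol/0.04 M HCl, read at 570 nm (ref 655 nm). N=4.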
# Macrophage [6] = experiment: Inhibition of nitric oxide production in lipopolysaccharide-activated ddY mouse macrophages at 1 uM relative to control; type: functional; summary of the method: as §1
# [7] = Toxicity in lipopolysaccharide-activated ddY mouse macrophages by MTT method; type: cell-based; details: macrophage
# Summary of the method: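 Thioglycolate-elicited ddY mouse peritoneal macrophages were treated for 20 h with 10 µg/mL LPS plus compound (1-100 µM, 0.5% DMSO final). MTT (5 mg/mL in PBS) was then added for 4 h, and formazan was dissolved in 2-propanol with 0.04 M HCl. Absorbance was read at 570 nm (reference 655 nm), N = 4.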
# [8] = Toxicity in lipopolysaccharide-activated ddY mouse macrophages at 30 uM by MTT method; type: cell-based; details: macrophage; summary of the method: as §2
# [9] = Inhibition of NOS; summary of the method: as §1
smiles,measurement,setting,value
Cc1c(O)cc2c(c1O)C(=O)c1ccc(O)cc1C2=O,inhibition at 3 µM,Macrophage [1],7.9%
same,inhibition at 10 µM,Macrophage [2],37.5%
same,inhibition at 30 µM,Macrophage [3],99.5%
same,inhibition at 100 µM,Macrophage [4],99.6%
same,Activity,[5],Toxic
same,inhibition at 1 µM,Macrophage [6],4.9%
CC(=O)OC[C@@]12CC[C@@]3(C)[C@H]4C(=CC[C@]3(C)[C@H]1[C@H](OC(C)=O)C[C@H]2C(C)C)[C@@]1(C)CC[C@H](OC(C)=O)C(C)(C)[C@@H]1C[C@@H]4OC(C)=O,inhibition at 3 µM,Macrophage [1],10.6%
same,inhibition at 10 µM,Macrophage [2],-1.2%
same,inhibition at 30 µM,Macrophage [3],0%
same,inhibition at 100 µM,Macrophage [4],6.6%
same,inhibition at 1 µM,Macrophage [6],5.3%
CC(=O)OC[C@@]12CC[C@@]3(C)[C@H]4C(=CC[C@]3(C)[C@H]1[C@H](O)C[C@H]2C(C)C)[C@@]1(C)C[C@@H](O)C(=O)C(C)(C)[C@@H]1C[C@@H]4O,inhibition at 3 µM,Macrophage [1],-1.5%
same,inhibition at 10 µM,Macrophage [2],0%
same,inhibition at 30 µM,Macrophage [3],-5.8%
same,inhibition at 100 µM,Macrophage [4],15.4%
same,inhibition at 1 µM,Macrophage [6],-1.1%
CC(=O)OC[C@@]12CC[C@@]3(C)[C@H]4C(=CC[C@]3(C)[C@H]1[C@H](O)C[C@H]2C(C)C)[C@@]1(C)CC[C@H](O)C(C)(C)[C@@H]1C[C@@H]4O,inhibition at 3 µM,Macrophage [1],11.1%
same,inhibition at 10 µM,Macrophage [2],4.7%
same,inhibition at 30 µM,Macrophage [3],-7.4%
same,inhibition at 100 µM,Macrophage [4],25.5%
same,Activity,[5],Toxic
same,inhibition at 1 µM,Macrophage [6],5.2%
CC(C)[C@@H]1C[C@@H](O)[C@H]2[C@@]1(CO)CC[C@@]1(C)[C@H]3C(=CC[C@]21C)[C@@]1(C)C[C@@H](O)C(=O)C(C)(C)[C@@H]1C[C@@H]3O,inhibition at 3 µM,Macrophage [1],-10.3%
same,inhibition at 10 µM,Macrophage [2],2.1%
same,inhibition at 30 µM,Macrophage [3],1.8%
same,inhibition at 100 µM,Macrophage [4],40.3%
same,inhibition at 1 µM,Macrophage [6],-9.6%
CC(=O)OC[C@@]12CC[C@@]3(C)[C@H]4C(=CC[C@]3(C)[C@H]1[C@H](O)C[C@H]2C(C)C)[C@@]1(C)C[C@@H](O)[C@H](O)C(C)(C)[C@@H]1C[C@@H]4O,inhibition at 3 µM,Macrophage [1],5.3%
same,inhibition at 10 µM,Macrophage [2],4.3%
same,inhibition at 30 µM,Macrophage [3],-11.1%
same,inhibition at 100 µM,Macrophage [4],76.5%
same,Activity,[7],Non-toxic
same,inhibition at 1 µM,Macrophage [6],17%
CC(=O)OC[C@@]12CC[C@@]3(C)[C@H]4C(=CC[C@]3(C)[C@H]1[C@H](OC(C)=O)C[C@H]2C(C)C)[C@@]1(C)C[C@@H](OC(C)=O)[C@H](OC(C)=O)C(C)(C)[C@@H]1C[C@@H]4OC(C)=O,inhibition at 3 µM,Macrophage [1],9.5%
same,inhibition at 10 µM,Macrophage [2],18.7%
same,inhibition at 30 µM,Macrophage [3],25.5%
same,inhibition at 100 µM,Macrophage [4],28.4%
same,inhibition at 1 µM,Macrophage [6],7.7%
COc1cc(O)cc(OC)c1C(=O)O,inhibition at 3 µM,Macrophage [1],9.3%
same,inhibition at 10 µM,Macrophage [2],7.5%
same,inhibition at 30 µM,Macrophage [3],7.2%
same,inhibition at 100 µM,Macrophage [4],28%
same,inhibition at 1 µM,Macrophage [6],9.5%
CC(=O)OC[C@@]12CC[C@@]3(C)[C@H]4C(=CC[C@]3(C)[C@H]1[C@H](O)C[C@H]2C(C)C)[C@@]1(C)C[C@@H](OC(C)=O)[C@H](O)C(C)(C)[C@@H]1C[C@@H]4O,inhibition at 3 µM,Macrophage [1],21.3%
same,inhibition at 10 µM,Macrophage [2],-12%
same,inhibition at 30 µM,Macrophage [3],-7.9%
same,inhibition at 100 µM,Macrophage [4],77.1%
same,Activity,[7],Non-toxic
same,inhibition at 1 µM,Macrophage [6],20.2%
CC(=O)OC[C@@]12CC[C@@]3(C)[C@H]4C(=CC[C@]3(C)[C@H]1[C@H](OC(C)=O)C[C@H]2C(C)C)[C@@]1(C)C[C@@H](OC(C)=O)C(=O)C(C)(C)[C@@H]1C[C@@H]4OC(C)=O,inhibition at 3 µM,Macrophage [1],7.3%
same,inhibition at 10 µM,Macrophage [2],12.5%
same,inhibition at 30 µM,Macrophage [3],18.7%
same,inhibition at 100 µM,Macrophage [4],23%
same,inhibition at 1 µM,Macrophage [6],1.7%
COc1cc(C[C@@H](CO)[C@H](CO)Cc2ccc(O)c(OC)c2)ccc1O [(+)-SECOISOLARICIRESINOL],inhibition at 3 µM,Macrophage [1],-7.3%
same,inhibition at 10 µM,Macrophage [2],6.5%
same,inhibition at 30 µM,Macrophage [3],0.9%
same,inhibition at 100 µM,Macrophage [4],-12.5%
same,inhibition at 1 µM,Macrophage [6],5.9%
COc1cc([C@H]2c3cc(O)c(OC)cc3C[C@@H](CO)[C@@H]2CO)ccc1O [ISOLARICIRESINOL],inhibition at 3 µM,Macrophage [1],-0.6%
same,inhibition at 10 µM,Macrophage [2],0.6%
same,inhibition at 30 µM,Macrophage [3],5.1%
same,inhibition at 100 µM,Macrophage [4],7.5%
same,inhibition at 1 µM,Macrophage [6],-0.2%
COc1cc(C[C@H]2CO[C@H](c3ccc(O)c(OC)c3)[C@H]2CO)ccc1O [LARICIRESINOL],inhibition at 3 µM,Macrophage [1],3%
same,inhibition at 10 µM,Macrophage [2],5.5%
same,inhibition at 30 µM,Macrophage [3],-8.2%
same,inhibition at 100 µM,Macrophage [4],11.9%
same,inhibition at 1 µM,Macrophage [6],4%
CC(=O)O[C@@H]1C[C@]2(C)C3=CC[C@]4(C)[C@H]5[C@@H]6C[C@@H](C(C)C)[C@@]5(CC[C@@]4(C)[C@@H]3[C@@H](O)C[C@H]2C(C)(C)[C@H]1O[C@@H]1O[C@H](CO)[C@@H](O)[C@H](O)[C@H]1O)CO6 [RUBIANOSIDE I],inhibition at 3 µM,Macrophage [1],-0.3%
same,inhibition at 10 µM,Macrophage [2],-8%
same,inhibition at 30 µM,Macrophage [3],1.5%
same,inhibition at 100 µM,Macrophage [4],-3.2%
same,inhibition at 1 µM,Macrophage [6],5.1%
CC(C)[C@@H]1C[C@@H](O)[C@H]2[C@@]1(CO)CC[C@@]1(C)[C@H]3C(=CC[C@]21C)[C@@]1(C)CC[C@H](O)C(C)(C)[C@@H]1C[C@@H]3O [RUBIARBONOL A],inhibition at 3 µM,Macrophage [1],4.2%
same,inhibition at 10 µM,Macrophage [2],-4.2%
same,inhibition at 30 µM,Macrophage [3],2.9%
same,inhibition at 100 µM,Macrophage [4],86.3%
same,Activity,[8],Toxic
same,Activity,[5],Toxic
same,inhibition at 1 µM,Macrophage [6],6.3%
CC(C)[C@@H]1C[C@@H](O)[C@H]2[C@@]1(CO)CC[C@@]1(C)[C@H]3C(=CC[C@]21C)[C@@]1(C)C[C@@H](O)[C@H](O)C(C)(C)[C@@H]1C[C@@H]3O [RUBIARBONOL F],inhibition at 3 µM,Macrophage [1],7.9%
same,inhibition at 10 µM,Macrophage [2],15.4%
same,inhibition at 30 µM,Macrophage [3],22%
same,inhibition at 100 µM,Macrophage [4],60.4%
same,Activity,[5],Toxic
same,inhibition at 1 µM,Macrophage [6],9.6%
CC(C)[C@@H]1C[C@@H](O)[C@H]2[C@@]1(CO)CC[C@@]1(C)[C@H]3C(=CC[C@]21C)[C@@]1(C)CCC(=O)C(C)(C)[C@@H]1C[C@@H]3O [RUBIARBONONE B],inhibition at 3 µM,Macrophage [1],-9.7%
same,inhibition at 10 µM,Macrophage [2],-13.7%
same,inhibition at 30 µM,Macrophage [3],16.9%
same,inhibition at 100 µM,Macrophage [4],19.7%
same,inhibition at 1 µM,Macrophage [6],4.3%
CC(=O)OC[C@@]12CC[C@@]3(C)[C@H]4C(=CC[C@]3(C)[C@H]1[C@H](O)C[C@H]2C(C)C)[C@@]1(C)CCC(=O)C(C)(C)[C@@H]1C[C@@H]4O [RUBIARBONONE C],inhibition at 3 µM,Macrophage [1],3.7%
same,inhibition at 10 µM,Macrophage [2],-2.3%
same,inhibition at 30 µM,Macrophage [3],8%
same,inhibition at 100 µM,Macrophage [4],90.3%
same,Activity,[5],Toxic
same,inhibition at 1 µM,Macrophage [6],-2.1%
CNC(=N)NCCC[C@H](N)C(=O)O [TILARGININE],inhibition at 3 µM,Macrophage [1],10.3%
same,inhibition at 10 µM,Macrophage [2],15%
same,inhibition at 30 µM,Macrophage [3],34.1%
same,inhibition at 100 µM,Macrophage [4],63.1%
same,IC50,[9],57 µM
same,inhibition at 1 µM,Macrophage [6],5.9%
COc1cc(C(=O)O)ccc1O [VANILLIC ACID],inhibition at 3 µM,Macrophage [1],16.2%
same,inhibition at 10 µM,Macrophage [2],8.2%
same,inhibition at 30 µM,Macrophage [3],-3.6%
same,inhibition at 100 µM,Macrophage [4],5.9%
same,inhibition at 1 µM,Macrophage [6],5.9%
